≈ marks a conversion by molar mass, not a printed value.
Tested on: Rhizoctonia solani
Test: Fungicidal activity against Rhizoctonia solani by mycelium growth rate test
Format: functional, organism-based

| Compound | EC50 [mg/L] |
| --- | --- |
| CCCO/N=C1\CCCCCCCCCCC(=O)NCCC1 | 3.62 (≈ 11.7 µM) |
| CCCO/N=C1/CCCCCCCCCCC(=O)NCC1 | 22.1 (≈ 74.5 µM) |
| O=C1CCCCCCCCCC/C(=N/OCc2ccc(Cl)cc2)CCCN1 | 68.4 (≈ 174 µM) |
| O=C1CCCCCCCCCC/C(=N\OCc2ccc(Cl)cc2)CCCN1 | 164 (≈ 418 µM) |
| O=C1CCCCCCCCCC/C(=N/OCc2c(F)cccc2Cl)CCCN1 | 2.34 (≈ 5.69 µM) |
| O=C1CCCCCCCCCC/C(=N\OCc2c(F)cccc2Cl)CCCN1 | 6.21 (≈ 15.1 µM) |
| CCCON=C1CCCCCCCCCCC(=O)OCCC1 | 8.08 (≈ 25.9 µM) |
| C=CCON=C1CCCCCCCCCCC(=O)OCCC1 | 12.8 (≈ 41.2 µM) |
| CCCCON=C1CCCCCCCCCCC(=O)OCCC1 | 13.4 (≈ 41 µM) |
| CCCCCCCON=C1CCCCCCCCCCC(=O)OCCC1 | 9.68 (≈ 26.3 µM) |
| CCCCCCCCCCCCCCCCON=C1CCCCCCCCCCC(=O)OCCC1 | 40.4 (≈ 81.8 µM) |
| O=C1CCCCCCCCCCC(=NOCc2ccccc2)CCCO1 | 45.1 (≈ 126 µM) |
| O=C1CCCCCCCCCCC(=NOCc2ccc(Cl)cc2)CCCO1 | 19.6 (≈ 49.8 µM) |
| O=C1CCCCCCCCCCC(=NOCc2c(F)cccc2Cl)CCCO1 | 51.3 (≈ 124 µM) |
| O=C1CCCCCCCCCC/C(=N\OCc2cccnc2)CCN1 | 52.5 (≈ 152 µM) |
| CCO/N=C1\CCCCCCCCCCC(=O)NCCC1 | 22.7 (≈ 76.7 µM) |
| CCCO/N=C1/CCCCCCCCCCC(=O)NCCC1 | 13.1 (≈ 42.3 µM) |
| C=CCO/N=C1/CCCCCCCCCCC(=O)NCCC1 | 45.6 (≈ 148 µM) |
| C=CCO/N=C1\CCCCCCCCCCC(=O)NCCC1 | 15.9 (≈ 51.6 µM) |
| CCCCO/N=C1/CCCCCCCCCCC(=O)NCCC1 | 3.97 (≈ 12.2 µM) |

| Compound | EC50 [mg/L] |
| --- | --- |
| CCCCO/N=C1\CCCCCCCCCCC(=O)NCCC1 | 2.34 (≈ 7.21 µM) |
| CCCCCCCO/N=C1/CCCCCCCCCCC(=O)NCCC1 | 19.2 (≈ 52.5 µM) |
| CCCCCCCO/N=C1\CCCCCCCCCCC(=O)NCCC1 | 27.9 (≈ 76.1 µM) |
| CCCCCCCCCCCCCCCCO/N=C1/CCCCCCCCCCC(=O)NCCC1 | 47.8 (≈ 96.9 µM) |
| CCCCCCCCCCCCCCCCO/N=C1\CCCCCCCCCCC(=O)NCCC1 | 51.5 (≈ 104 µM) |
| O=C1CCCCCCCCCC/C(=N/OCc2ccccc2)CCCN1 | 5.84 (≈ 16.3 µM) |
| O=C1CCCCCCCCCC/C(=N\OCc2ccccc2)CCCN1 | 8.28 (≈ 23.1 µM) |
| O=C1CCCCCCCCCC/C(=N\OCc2ccccc2)CCN1 | 7.24 (≈ 21 µM) |
| Cc1ccc(CO/N=C2/CCCCCCCCCCC(=O)NCC2)cc1 | 111 (≈ 310 µM) |
| Cc1ccc(CO/N=C2\CCCCCCCCCCC(=O)NCC2)cc1 | 50.5 (≈ 141 µM) |
| O=C1CCCCCCCCCC/C(=N/OCc2ccc(F)cc2)CCN1 | 74.9 (≈ 207 µM) |
| O=C1CCCCCCCCCC/C(=N\OCc2ccc(F)cc2)CCN1 | 12.1 (≈ 33.3 µM) |
| O=C1CCCCCCCCCC/C(=N/OCc2ccc(Cl)cc2)CCN1 | 97.2 (≈ 257 µM) |
| O=C1CCCCCCCCCC/C(=N\OCc2ccc(Cl)cc2)CCN1 | 84.8 (≈ 224 µM) |
| O=C1CCCCCCCCCC/C(=N/OCc2ccc([N+](=O)[O-])cc2)CCN1 | 49.3 (≈ 127 µM) |
| O=C1CCCCCCCCCC/C(=N\OCc2ccc([N+](=O)[O-])cc2)CCN1 | 166 (≈ 427 µM) |
| O=C1CCCCCCCCCC/C(=N/OCc2c(F)cccc2Cl)CCN1 | 1730 (≈ 4370 µM) |
| O=C1CCCCCCCCCC/C(=N\OCc2c(F)cccc2Cl)CCN1 | 43 (≈ 108 µM) |
| O=C1CCCCCCCCCC/C(=N/OCc2ccc(Cl)cc2Cl)CCN1 | 100 (≈ 242 µM) |
| O=C1CCCCCCCCCC/C(=N\OCc2ccc(Cl)cc2Cl)CCN1 | 106 (≈ 256 µM) |

| Compound | EC50 [mg/L] |
| --- | --- |
| O=C1CCCCCCCCCC/C(=N/OCc2cccnc2)CCN1 | 56.4 (≈ 163 µM) |
| CCO/N=C1\CCCCCCCCCCC(=O)NCC1 | 25.8 (≈ 91.5 µM) |
| CCCO/N=C1\CCCCCCCCCCC(=O)NCC1 | 9.11 (≈ 30.7 µM) |
| C=CCO/N=C1/CCCCCCCCCCC(=O)NCC1 | 44 (≈ 150 µM) |
| C=CCO/N=C1\CCCCCCCCCCC(=O)NCC1 | 21.8 (≈ 73.9 µM) |
| CCCCO/N=C1/CCCCCCCCCCC(=O)NCC1 | 55.1 (≈ 177 µM) |
| CCCCO/N=C1\CCCCCCCCCCC(=O)NCC1 | 7.21 (≈ 23.2 µM) |
| CC(C)CO/N=C1/CCCCCCCCCCC(=O)NCC1 | 48.4 (≈ 156 µM) |
| CC(C)CO/N=C1\CCCCCCCCCCC(=O)NCC1 | 30.4 (≈ 97.8 µM) |
| CCCCCCCO/N=C1/CCCCCCCCCCC(=O)NCC1 | 209 (≈ 594 µM) |
| CCCCCCCO/N=C1\CCCCCCCCCCC(=O)NCC1 | 50.3 (≈ 143 µM) |
| CCCCCCCCCCCCCCO/N=C1/CCCCCCCCCCC(=O)NCC1 | 101 (≈ 224 µM) |
| CCCCCCCCCCCCCCO/N=C1\CCCCCCCCCCC(=O)NCC1 | 69.1 (≈ 153 µM) |
| CCCCCCCCCCCCCCCCO/N=C1/CCCCCCCCCCC(=O)NCC1 | 135 (≈ 282 µM) |
| CCCCCCCCCCCCCCCCO/N=C1\CCCCCCCCCCC(=O)NCC1 | 127 (≈ 266 µM) |
| O=C1CCCCCCCCCC/C(=N/OCc2ccccc2)CCN1 | 18.1 (≈ 52.7 µM) |
| CO/N=C1/CCCCCCCCCCC(=O)NCC1 | 51.3 (≈ 191 µM) |
| CO/N=C1\CCCCCCCCCCC(=O)NCC1 | 55.8 (≈ 208 µM) |
| COC(=O)Nc1nc2ccccc2[nH]1 [CARBENDAZIM] | 1.54 (≈ 8.05 µM) |

Tested on: Phytophthora capsici
Test: Fungicidal activity against Phytophthora capsici assessed as growth inhibition
Format: functional, organism-based

| Compound | EC50 [mg/L] |
| --- | --- |
| CCCON=C1CCCCCCCCCCC(=O)NCCC1 | 57.8 (≈ 186 µM) |

Tested on: Fulvia fulva
Test: Fungicidal activity against Passalora fulva Cooke (tomato leaf mold fungi) assessed as growth inhibition
Format: functional, organism-based

| Compound | EC50 [mg/L] |
| --- | --- |
| CCCON=C1CCCCCCCCCCC(=O)NCCC1 | 53.1 (≈ 171 µM) |

Tested on: Alternaria solani
Test: Fungicidal activity against Alternaria solani assessed as growth inhibition
Format: functional, organism-based

| Compound | EC50 [mg/L] |
| --- | --- |
| CCCON=C1CCCCCCCCCCC(=O)NCCC1 | 44.2 (≈ 142 µM) |

Tested on: Pythium aphanidermatum
Test: Fungicidal activity against Pythium aphanidermatum assessed as growth inhibition
Format: functional, organism-based

| Compound | EC50 [mg/L] |
| --- | --- |
| CCCON=C1CCCCCCCCCCC(=O)NCCC1 | 33.3 (≈ 107 µM) |

Tested on: Fusarium oxysporum f. sp. vasinfectum
Test: Fungicidal activity against cotton Fusarium oxysporum f. sp. vasinfectum (fusarium wilt fungi) assessed as growth inhibition
Format: functional, organism-based

| Compound | EC50 [mg/L] |
| --- | --- |
| CCCON=C1CCCCCCCCCCC(=O)NCCC1 | 29 (≈ 93.4 µM) |

Tested on: Colletotrichum lagenaria
Test: Fungicidal activity against Colletotrichum lagenaria assessed as growth inhibition
Format: functional, organism-based

| Compound | EC50 [mg/L] |
| --- | --- |
| CCCON=C1CCCCCCCCCCC(=O)NCCC1 | 23.9 (≈ 77 µM) |

Tested on: Rhizoctonia solani
Test: Fungicidal activity against Rhizoctonia solani assessed as growth inhibition
Format: functional, organism-based
Procedure, shortened: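 Mycelium growth rate test on Rhizoctonia solani Kühn. Inhibition rate was measured at 100, 50, 25, 12.5 and 6.25 µg/mL. EC50 was estimated by logistic analysis. A commercial fungicide reference was run under the same conditions.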

| Compound | EC50 [mg/L] |
| --- | --- |
| CCCON=C1CCCCCCCCCCC(=O)NCCC1 | 4.6 (≈ 14.8 µM) |

Tested on: Verticillium albo-atrum
Test: Fungicidal activity against Vercicillium albo-atrum assessed as growth inhibition
Format: functional, organism-based

| Compound | EC50 [mg/L] |
| --- | --- |
| CCCON=C1CCCCCCCCCCC(=O)NCCC1 | 19.3 (≈ 62.2 µM) |

Tested on: Botryosphaeria berengeriana
Test: Fungicidal activity against Botryosphaeria berengeriana Nose (apple ring spot fungi) assessed as growth inhibition
Format: functional, organism-based

| Compound | EC50 [mg/L] |
| --- | --- |
| CCCON=C1CCCCCCCCCCC(=O)NCCC1 | 13.8 (≈ 44.4 µM) |

Tested on: Phomopsis asparagi
Test: Fungicidal activity against Phomopsis asparagi assessed as growth inhibition
Format: functional, organism-based

| Compound | EC50 [mg/L] |
| --- | --- |
| CCCON=C1CCCCCCCCCCC(=O)NCCC1 | 12 (≈ 38.6 µM) |

Tested on: Botrytis cinerea
Test: Fungicidal activity against Botryotinia fuckeliana assessed as growth inhibition
Format: functional, organism-based

| Compound | EC50 [mg/L] |
| --- | --- |
| CCCON=C1CCCCCCCCCCC(=O)NCCC1 | 8.6 (≈ 27.7 µM) |

Tested on: Phyllosticta
Test: Fungicidal activity against Phyllospicpa physaleos Sacc (tomato southern blight fungi) assessed as growth inhibition
Format: functional, organism-based

| Compound | EC50 [mg/L] |
| --- | --- |
| CCCON=C1CCCCCCCCCCC(=O)NCCC1 | 1.9 (≈ 6.12 µM) |

Tested on: Alternaria kikuchiana
Test: Fungicidal activity against Alternaria kikuchiana (pear black spot fungi) assessed as growth inhibition
Format: functional, organism-based

| Compound | EC50 [mg/L] |
| --- | --- |
| CCCON=C1CCCCCCCCCCC(=O)NCCC1 | 1.2 (≈ 3.86 µM) |

Reference: ChEMBL document CHEMBL3045435, “Synthesis and fungicidal activity of macrolactams and macrolactones with an oxime ether side chain” (J Agric Food Chem, 2007)
